Assay results as given in ChEMBL document CHEMBL2169849, “Identification of antischistosomal leads by evaluating bridged 1,2,4,5-tetraoxanes, alphaperoxides, and tricyclic monoperoxides” (J Med Chem, 2012).

Tests used:
Schistosoma mansoni [1] = assay: Antischistosomal activity against adult Schistosoma mansoni schistosomes incubated for 72 hrs in presence of 120 uM Fe(3)-hemin; format: functional, organism-based
Outline: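 Adult worm motility assay in RPMI 1640 + 5% iFCS at 1.1–30 μg/ml. Fe(III)-hemin held at 120 μM final throughout exposure; hemin stock 1.5 mM in dilute NaOH/PBS pH 7.4. Motility scored, IC50 determined at 72 h. At least three experiments.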

Schistosoma mansoni [2] = assay: Antischistosomal activity against Schistosoma mansoni NTS incubated for 72 hrs; format: functional, organism-based
Outline: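 NTS from mechanically transformed cercariae (Liberian strain), 100 per well in Medium 199 + 5% iFCS, penicillin/streptomycin, preincubated 12–24 h at 37°C, 5% CO2. Exposed to 0.37–90 μg/ml (threefold steps) for 72 h. Scored microscopically on a viability scale (death, motility, morphology). DMSO control; duplicates, at least three experiments; IC50 from viability scores.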

Schistosoma mansoni [3] = assay: Antischistosomal activity against adult Schistosoma mansoni schistosomes incubated for 72 hrs; format: functional, organism-based
Schistosoma mansoni [4] = assay: Antischistosomal activity against adult Schistosoma mansoni infected NMRI mouse adult infection model assessed as reduction in total worm burden at 400 mg/kg administered as single dose starting from 49 days post infection; format: functional; set-up: scale not given: the % may be the effect or the level left
Outline: (§1)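 Mice infected subcutaneously with ~100 S. mansoni cercariae (Liberian strain). At day 49 post infection, groups of 4 NMRI mice received a single oral 400 mg/kg dose; 8–10 untreated controls. Total and female worm burden reductions calculated against untreated controls.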

Schistosoma mansoni [5] = assay: Antischistosomal activity against adult Schistosoma mansoni infected NMRI mouse adult infection model assessed as reduction in female worm burden at 400 mg/kg administered as single dose starting from 49 days post infection; format: functional; set-up: scale not given: the % may be the effect or the level left; outline: as §1
[6] = Selectivity index, ratio of IC50 for rat L6 cells to IC50 for adult Schistosoma mansoni schistosomes
Outline: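 Ratio of L6 IC50 to adult S. mansoni IC50, both from the assays above.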

L6 = assay: Cytotoxicity against rat L6 cells incubated for […] hrs by Alamar blue assay; format: cell-based
[7] = Selectivity index, ratio of IC50 for human MRC5 cells to IC50 for human HeLa cells; format: cell-based; conditions: MRC5 cells versus HeLa cells, read-out: Ratio IC50
MRC5 = assay: Cytotoxicity against human MRC5 cells incubated for 48 hrs by resazurin dye reduction assay; format: cell-based; conditions: MRC5, 48 h
Schistosoma mansoni [8] = assay: Antischistosomal activity against adult Schistosoma mansoni infected NMRI mouse juvenile infection model assessed as reduction in female worm burden at 400 mg/kg administered as single dose starting from 21 days post infection; format: functional; set-up: scale not given: the % may be the effect or the level left
Outline: (§2)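 Juvenile model: NMRI mice infected with ~100 cercariae were given a single oral 400 mg/kg dose on day 21 post infection. Dissected four weeks after treatment, worms sexed and counted. Total and female burden reductions calculated against untreated controls.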

HeLa = assay: Cytotoxicity against human HeLa cells incubated for 48 hrs by resazurin dye reduction assay; format: cell-based
Schistosoma mansoni [9] = assay: Antischistosomal activity against adult Schistosoma mansoni infected NMRI mouse juvenile infection model assessed as reduction in total worm burden at 400 mg/kg administered as single dose starting from 21 days post infection; format: functional; set-up: scale not given: the % may be the effect or the level left; outline: as §2

SMILES | IC50 (Schistosoma mansoni [2]) [µM] | IC50 (Schistosoma mansoni [3]) [µM] | other results
CCOC(=O)CCC12CCC3(C)O[C@]1(C)OO[C@]2(C)O3 | 3.5 | > 105 | IC50 (Schistosoma mansoni [1]): 92.2 µM
C[C@]12OO[C@](C)(OO1)C2CCC(=O)NC12CC3CC(CC(C3)C1)C2 (stereo not given in full) | 0.8 | 33.3 | IC50 (Schistosoma mansoni [1]): 39.3 µM
CC12CCC3(Cc4ccc([N+](=O)[O-])cc4)[C@@](C)(OO[C@]3(C)O1)O2 | 9 | 12.2 | Activity (Schistosoma mansoni [4]): 4.7%; Activity (Schistosoma mansoni [5]): 9.6%; Ratio IC50 [6]: >7.6; IC50 (L6): > 93 µM
CCCCC(OOC(C)(C)C)(C(C)=O)C(=O)OCC (stereo not given) | 26.5 |  | 
C=CCC12CCC3(C)O[C@]1(C)OO[C@]2(C)O3 | 15.6 |  | 
C#CCC12CCC3(C)O[C@]1(C)OO[C@]2(C)O3 | 8.1 | 82.4 | 
C1COC(OOC23CC4CC(CC(C4)C2)C3)C1 (stereo not given) | > 126 |  | 
CC12CCC3(Cc4ccccc4)[C@@](C)(OO[C@]3(C)O1)O2 | 13.4 | > 109 | 
C[C@]12OO[C@](C)(OO1)C2CCC(=O)N1CCCCCC1 (stereo not given in full) | 5.5 | 50.1 | 
CC(C)(C)OOC(C#N)(C#N)Cc1ccc(Cl)cc1 | 3.9 | 19.3 | IC50 (Schistosoma mansoni [1]): 17.9 µM
CC12CCC3[C@@](C)(OO[C@]3(c3ccc(Cl)cc3)O1)O2 | 16 |  | 
CCOC(=O)CCC(OOC(C)(C)C)(C(C)=O)C(C)=O | > 104 |  | 
CC(C)C(C#N)(C#N)OOC(C)(C)C | 293 |  | 
CC12CCC3(CCC(=O)O)[C@@](C)(OO[C@]3(C)O1)O2 | > 348 |  | 
CCOC(=O)C(C#N)(Cc1ccc(Cl)cc1)OOC(C)(C)C (stereo not given) | 9 | > 127 | 
CC(C)NC(=O)CCC1[C@]2(C)OO[C@@]1(C)OO2 (stereo not given in full) | 25.6 |  | 
COc1ccc(CC(C#N)(C#N)OOC(C)(C)C)cc1 | 8 | 40.6 | 
CC12CCC3(CCC(=O)N4CCOCC4)[C@@](C)(OO[C@]3(C)O1)O2 | > 287 |  | 
CC(C)(C)OOC(C#N)(C#N)Cc1ccccc1 | 5 | 14.7 | Activity (Schistosoma mansoni [4]): 0%; Activity (Schistosoma mansoni [5]): 0%; Ratio IC50 [6]: 6.4; IC50 (L6): 99 µM
CC(c1ccccc1)C1[C@]2(C)OO[C@@]1(C)OO2 (stereo not given in full) | 1.1 | 18.8 | Activity (Schistosoma mansoni [4]): 5%; Activity (Schistosoma mansoni [5]): 4.6%; IC50 (Schistosoma mansoni [1]): 12.9 µM; Ratio IC50 [6]: 0.1; IC50 (L6): 2.2 µM
CCOC(=O)C(CCC#N)(OOC(C)(C)C)C(C)=O (stereo not given) | > 111 |  | 
C[C@]12OO[C@](C)(OO1)C2CCC(=O)NCc1ccccc1 (stereo not given in full) | 10.9 | > 102 | 
CC(c1ccc2ccccc2c1)C1[C@]2(C)OO[C@@]1(C)OO2 (stereo not given in full) | 7.1 | 35.5 | 
CC12CCC3(CC4CO4)[C@@](C)(OO[C@]3(C)O1)O2 (stereo not given in full) | 22.5 |  | 
Cc1ccc([C@]23OO[C@@]4(C)OC(C)(CCC42)O3)cc1 | 45.3 |  | 
C[C@]12OO[C@](C)(OO1)C2C12CC3CC(CC(C3)C1)C2 (stereo not given in full) | 0.1 | 0.3 | selectivity ratio [7]: 2; IC50 (MRC5): 1.2 µM; Activity (Schistosoma mansoni [8]): 50%; Activity (Schistosoma mansoni [4]): 75.4%; Activity (Schistosoma mansoni [5]): 77.8%; IC50 (HeLa): 0.4 µM; Ratio IC50 [6]: 5.7; IC50 (L6): 1.7 µM; Activity (Schistosoma mansoni [9]): 43.1%
C=CCC(C#N)(OOC(C)(C)C)C(=O)OCC (stereo not given) | 43.2 |  | 
CC12CCC3(CCC(=O)NC45CC6CC(CC(C6)C4)C5)[C@@](C)(OO[C@]3(C)O1)O2 | 213 |  | 

SMILES | IC50 (Schistosoma mansoni [2]) [µM] | IC50 (Schistosoma mansoni [3]) [µM] | other results
CC12CCC3[C@@](C)(OO[C@]3(c3ccc(Br)cc3)O1)O2 | 1.7 | 8.7 | Activity (Schistosoma mansoni [4]): 31.3%; Activity (Schistosoma mansoni [5]): 36.4%; Ratio IC50 [6]: 0.9; IC50 (L6): 8.2 µM
C[C@]12OO[C@](C)(OO1)C2CCC(=O)N1CCOCC1 (stereo not given in full) | 10.7 | 36.9 | 
CC12CCC3[C@@](C)(OO[C@]3(C)O1)O2 | 9 | 19.2 | 
C[C@]12OO[C@](C)(OO1)C2CCC(=O)NCCc1ccccc1 (stereo not given in full) | 6.1 | 65.6 | 
CCOC(=O)C(C#N)(Cc1ccccc1)OOC(C)(C)C (stereo not given) | 67.7 |  | 
CCOC(=O)CNC(=O)CCC1[C@]2(C)OO[C@@]1(C)OO2 (stereo not given in full) | 11.7 | > 104 | 
CCOC(=O)C(Cc1ccccc1)(OOC(C)(C)C)C(=O)OCC | 14.6 | 59.1 | 
CC12CCC3(CCC#N)[C@@](C)(OO[C@]3(C)O1)O2 | > 376 |  | 
CC12CCC3(C)[C@@](C)(OO[C@]3(C)O1)O2 | 180 |  | 
C[C@H]1[C@H](OC(=O)CCC(=O)O)O[C@@H]2O[C@@]3(C)CC[C@H]4[C@H](C)CC[C@@H]1[C@@]24OO3 [ARTESUNATE] | 4.97 | 38.7 | selectivity ratio [7]: 2; IC50 (MRC5): 6.8 µM; IC50 (Schistosoma mansoni [1]): 38.7 µM; IC50 (HeLa): 3.2 µM; Ratio IC50 [6]: 0.04; IC50 (L6): 1.5 µM
C[C@]12OO[C@](C)(OO1)C2CCC(=O)N1CCCC1 (stereo not given in full) | 13.9 | > 117 | 
Cc1ccc(C(C)C2[C@]3(C)OO[C@@]2(C)OO3)cc1 (stereo not given in full) | 0.6 | 30.9 | IC50 (Schistosoma mansoni [1]): 41.2 µM
C[C@]12OO[C@](C)(OO1)C2CCC(=O)N1CCCCC1 (stereo not given in full) | 6.6 | > 111 | 
CC12CCC3[C@@](C)(OO[C@]3(c3ccccc3)O1)O2 | 9.3 | 7.7 | Activity (Schistosoma mansoni [4]): 6.5%; Activity (Schistosoma mansoni [5]): 15.2%; Ratio IC50 [6]: 1.3; IC50 (L6): 10.3 µM
CCOC(=O)CC(C)C(C#N)(C#N)OOC(C)(C)C (stereo not given) | 157 |  | 
CC(C)(C)OOC(C#N)(C#N)C1CCCC1 | 10.7 | 123 | 
Cc1ccc(CC23CCC4(C)O[C@]2(C)OO[C@]3(C)O4)cc1 | 4.5 | > 103 | Activity (Schistosoma mansoni [4]): 0%; Activity (Schistosoma mansoni [5]): 0%; IC50 (Schistosoma mansoni [1]): 13.4 µM; Ratio IC50 [6]: >7.7; IC50 (L6): > 103 µM
CC(c1ccc(Br)cc1)C1[C@]2(C)OO[C@@]1(C)OO2 (stereo not given in full) | 1 | 33.6 | IC50 (Schistosoma mansoni [1]): 47.7 µM
Cc1ccc(CC2[C@]3(C)OO[C@@]2(C)OO3)cc1 (stereo not given in full) | 1.2 | 40 | IC50 (Schistosoma mansoni [1]): > 127 µM
CCOC(=O)C(C#N)(CC(C)=O)OOC(C)(C)C (stereo not given) | 37.8 |  | 
C[C@]12OO[C@](C)(OO1)C2CCC(=O)NC1CCCCC1 (stereo not given in full) | 8.9 | 66.6 | 
CCCCC12CCC3(C)O[C@]1(C)OO[C@]2(C)O3 | 22.3 |  | 
CC(=O)C(C)(OOC(C)(C)C)C(C)=O | > 795 |  | 
CC(c1ccc(Cl)cc1)C1[C@]2(C)OO[C@@]1(C)OO2 (stereo not given in full) | 0.4 | 35.5 | IC50 (Schistosoma mansoni [1]): 25.3 µM
CCOC(=O)C(Cc1ccccc1)(OOC(C)(C)C)C(C)=O (stereo not given) | 15.1 |  | 
COc1ccc([C@]23OO[C@@]4(C)OC(C)(CCC42)O3)cc1 | 14.4 | 11.7 | selectivity ratio [7]: 2; IC50 (MRC5): 12.4 µM; Activity (Schistosoma mansoni [8]): 27.3%; Activity (Schistosoma mansoni [4]): 82.8%; Activity (Schistosoma mansoni [5]): 82.9%; IC50 (HeLa): 6 µM; Ratio IC50 [6]: 4.9; IC50 (L6): 58.3 µM; Activity (Schistosoma mansoni [9]): 18.9%
O=C(C1CCCCC1)N1CC(=O)N2CCc3ccccc3C2C1 (stereo not given) [PRAZIQUANTEL] | 2.2 |  | IC50 (L6): > 96 µM
